Bioassay records deposited in PubChem BioAssay by several laboratories.
Diaphorase inh – diaphorase inhibition or chemical oxidation counter-screen | diaphorase resazurin-to-resorufin fluorescence, NADH, 16 min; bacterial (C. kluyveri) enzyme, not human | inhibition, % at 20 µM | 0.69% of 190,000 active;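 active = primary screen inhibition at 20 µM above a set limit, cut at about 50% in these data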
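System: Bacterial diaphorase enzyme (C. kluyveri) | Incubation: 16-min room-temperature incubation before reading | Benchmarks: No-NADH positive control and DMSO neutral control | Measured by: Resorufin fluorescence 544/590 nm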
KCC2 mod – KCC2 (human) Cl- transport modulation. KCC2 cells, thallium flux FluoZin-2 fluorescence. B-score of Tl+ flux slope (higher = more flux/activation; lower = inhibition) at 10 µM. 2.2% of 190,000 active. AID 1456;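 active = thallium flux slope and its plate-corrected score both differing from the plate sample mean at a set confidence after two filtering rounds, in either direction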;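 note: slope of fluorescence scaled to starting intensity during 10 to 20 s after thallium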
ROMK primary – modulators of human ROMK potassium channel; B-score at 10 µM; AID 1918; 2% of 130,000 active; Tet-inducible ROMK, thallium flux fluorescence; actives lie on both sides; P48048;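 active = signal ratio slope over the read window, or its plate-corrected B-score, at least 3 SD from the plate mean, either direction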;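 note: B-score of the F/F0 ratio slope over 7 to 12 s after thallium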
Target sequence (P48048 whole entry, looked up): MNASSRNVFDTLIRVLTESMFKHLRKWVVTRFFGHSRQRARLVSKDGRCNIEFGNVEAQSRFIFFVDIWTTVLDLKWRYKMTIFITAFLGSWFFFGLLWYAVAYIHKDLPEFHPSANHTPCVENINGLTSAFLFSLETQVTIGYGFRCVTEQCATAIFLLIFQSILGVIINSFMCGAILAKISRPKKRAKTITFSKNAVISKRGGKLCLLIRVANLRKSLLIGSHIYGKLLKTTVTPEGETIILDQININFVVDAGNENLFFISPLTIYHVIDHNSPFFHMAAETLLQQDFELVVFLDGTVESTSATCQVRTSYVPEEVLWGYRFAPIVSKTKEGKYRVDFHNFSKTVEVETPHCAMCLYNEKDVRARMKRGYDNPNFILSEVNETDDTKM
L major viab – Leishmania major promastigote growth inhibition; inhibition, % at 10 µM; Leishmania major promastigotes, resazurin fluorescence viability; 9% of 200,000 active; AID 1063; in the data active = inhibition above about 50%;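 note: promastigotes grown with compound for 44 hours at 28 °C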
WT yeast gro inh – growth inhibition of WT yeast, mitochondrial fusion screen; inhibition, % at 10 µM; mitochondrial fusion phenotypic screen, WT strain; 2.1% of 190,000 active; in the data active = inhibition above about 58%; tested in S. cerevisiae
Diaph act CS – activates diaphorase or chemically reduces, flagging diaphorase assay artifacts | Diaphorase/resazurin coupled assay, resorufin fluorescence, 16 min; hits give high values; 1 = vehicle wells, 0 = NADH-free wells | activation factor at 20 µM | 0.005% of 190,000 active;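 active = diaphorase activity raised at least twofold by the compound at 20 µM; inactive = activation factor below 2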
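Measured by – red resorufin fluorescence at 544/590 nm excitation/emission · Test system – Clostridium kluyveri diaphorase, purified enzyme · Incubation – reaction time 16 min, room temperature · Buffer or medium – 50 mM HEPES pH 7.4 with 4.542 mM MgCl2, 0.005% Tween 20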
A number is an active result. This is a sample that favours compounds with a hit; in the whole collection about 12% have one here.

COc1ccc(CNC[C@@H](CCCCN(C)Cc2ccc(OC)cc2)N2C[C@H](c3ccccc3)N(CCc3ccc(Cl)c(Cl)c3)C(=O)C2=O)cc1 was read as Diaphorase inh inactive, KCC2 mod inactive, L major viab 99.7, WT yeast gro inh inactive and Diaph act CS 2.2.
Cc1cccc(NC(=S)NC2CC3CCCC(C2)N3CC(C)C)c1C (stereo not given) was read as Diaphorase inh inactive, KCC2 mod inactive, ROMK primary inactive, L major viab 89, WT yeast gro inh inactive and Diaph act CS inactive.
`CC(C)OC(=O)N(C)c1ccc(C(O)(C(F)(F)F)C(F)(F)F)cc1` gave Diaphorase inh inactive, ROMK primary inactive, L major viab 100, WT yeast gro inh inactive and Diaph act CS inactive.
For COc1ccc(N2CCN(C(=O)c3ccc(Br)cc3)CC2)c([N+](=O)[O-])c1 the results were Diaphorase inh inactive, KCC2 mod inactive, ROMK primary inactive, L major viab inactive, WT yeast gro inh 69 and Diaph act CS inactive.
S=C(NCCc1ccccc1)NCCc1ccccc1 was read as Diaphorase inh inactive, KCC2 mod inactive, ROMK primary inactive, L major viab inactive, WT yeast gro inh 62 and Diaph act CS inactive.
For CC(C)NS(=O)(=O)c1ccc(CCC(=O)NCc2ccncc2)cc1 the results were Diaphorase inh inactive, KCC2 mod inactive, L major viab inactive, WT yeast gro inh inactive and Diaph act CS inactive.
Cc1ccc(NC(=S)N(CCN(C)C)Cc2cc3cc(C)ccc3[nH]c2=O)cc1 was read as Diaphorase inh inactive, KCC2 mod inactive, ROMK primary inactive, L major viab inactive, WT yeast gro inh inactive and Diaph act CS inactive.
`FC(F)(F)c1cccc(NC(=S)NCC2COc3ccccc3O2)c1` (stereo not given) gave Diaphorase inh inactive, KCC2 mod inactive, L major viab 51.4, WT yeast gro inh 88.7 and Diaph act CS inactive.
NC(=O)c1cc(Cc2ccccc2)sc1NC(=O)c1ccco1 was read as Diaphorase inh inactive, KCC2 mod inactive, ROMK primary inactive, L major viab inactive, WT yeast gro inh 72.3 and Diaph act CS inactive.
O=[N+]([O-])c1ccc(N/N=C/c2ccc(O)c(O)c2O)c(S(=O)(=O)N2CCOCC2)c1 was read as Diaphorase inh 88, KCC2 mod inactive, ROMK primary inactive, L major viab inactive, WT yeast gro inh inactive and Diaph act CS inactive.
COc1cc(C(=O)O/N=C2\C=CC(=O)C(C)=C2)cc(OC)c1OC was read as Diaphorase inh inactive, KCC2 mod inactive, ROMK primary inactive, L major viab 101, WT yeast gro inh inactive and Diaph act CS inactive.
Cc1nc2c(C)cccc2cc1C(=O)N/N=C/c1cccnc1 was read as Diaphorase inh inactive, KCC2 mod inactive, ROMK primary inactive, L major viab inactive, WT yeast gro inh inactive and Diaph act CS inactive.
For Cc1ccc(/C=N/NC(=O)CNC(=O)c2cccs2)o1 the results were Diaphorase inh inactive, KCC2 mod inactive, ROMK primary inactive, L major viab inactive, WT yeast gro inh inactive and Diaph act CS inactive.
`COc1ccc(-n2nc(C)c3sc(C)nc3c2=O)cc1` gave KCC2 mod inactive.
`CCOc1cc(C=O)c(Br)cc1OC1CCCC1` gave Diaphorase inh inactive, KCC2 mod inactive, L major viab 83.5, WT yeast gro inh inactive and Diaph act CS inactive.
Cc1ccccc1C(=O)c1cccn1CC(=O)NCc1ccc2c(c1)OCO2 was read as Diaphorase inh inactive, KCC2 mod inactive, ROMK primary inactive, L major viab inactive, WT yeast gro inh inactive and Diaph act CS inactive.
Cc1cccc(NC2=NC(=S)N(CC#N)C23CCCCC3)c1 was read as Diaphorase inh inactive, KCC2 mod inactive, L major viab inactive, WT yeast gro inh inactive and Diaph act CS inactive.
For COc1ccccc1NS(=O)(=O)c1cc(NC(=O)c2ccco2)ccc1N1CCOCC1 the results were Diaphorase inh inactive, KCC2 mod inactive, ROMK primary inactive, L major viab 100, WT yeast gro inh inactive and Diaph act CS inactive.
`C[C@H](NC(=O)OC(C)(C)C)C(=O)N/N=C/c1ccc2nccnc2c1` gave KCC2 mod inactive.
For OCc1nc2ccccc2n1CCCOc1ccc(Br)cc1 the results were Diaphorase inh inactive, KCC2 mod -2.91, L major viab inactive, WT yeast gro inh inactive and Diaph act CS inactive.
For O=C(NCc1ccc2c(c1)OCO2)c1ccc(N2CCCC2=O)cc1 the results were Diaphorase inh inactive, KCC2 mod inactive, ROMK primary inactive, L major viab inactive, WT yeast gro inh inactive and Diaph act CS inactive.
For CN1CCC(N(C)C(=O)c2sc3cc(F)ccc3c2Cl)CC1 the results were Diaphorase inh inactive, KCC2 mod inactive, ROMK primary inactive, L major viab 90.4, WT yeast gro inh inactive and Diaph act CS inactive.
`CC(NC(=O)NC1CCCCC1)C(c1cccs1)N1CCN(Cc2ccccc2)CC1` (stereo not given) gave Diaphorase inh inactive, L major viab inactive, WT yeast gro inh inactive and Diaph act CS inactive.
`NC(=O)c1ccc(N2CCCCC2)c(N2C(=O)C3CC=CCC3C2=O)c1` (stereo not given) gave Diaphorase inh inactive, KCC2 mod inactive, L major viab inactive, WT yeast gro inh 84.5 and Diaph act CS inactive.
Cc1ccc2c(c1)c1c3n2CCN(C(=O)CN2CCN(C)CC2)C3CCC1 (stereo not given) was read as Diaphorase inh inactive, KCC2 mod inactive, L major viab inactive, WT yeast gro inh inactive and Diaph act CS inactive.
NC1=NC(=O)C(CC(=O)Nc2ccc3c(c2)OCO3)S1 (stereo not given) was read as Diaphorase inh inactive, KCC2 mod inactive, ROMK primary inactive, L major viab inactive, WT yeast gro inh inactive and Diaph act CS inactive.
For COC(=O)c1ccccc1CON1C(=O)C(C)(C)N(OCc2ccccc2C(=O)OC)C(=O)C1(C)C the results were Diaphorase inh inactive, KCC2 mod inactive, L major viab inactive, WT yeast gro inh inactive and Diaph act CS inactive.
CC(=O)n1cc([C@H]2C=C(C(=O)N3CCN(Cc4ccc5c(c4)OCO5)CC3)O[C@@H](OCCCCO)C2)c2ccccc21 was read as Diaphorase inh 56, KCC2 mod inactive, L major viab inactive, WT yeast gro inh inactive and Diaph act CS inactive.
`CCCC(=O)Nc1ccc(C(=O)NNC(=S)NC(=O)c2cccs2)cc1` gave Diaphorase inh inactive, KCC2 mod inactive, L major viab 99, WT yeast gro inh inactive and Diaph act CS inactive.
Screening O=S(=O)(N1CCCCC1)n1c(Cc2ccccc2)nc2ccccc21 returned Diaphorase inh inactive, KCC2 mod inactive, L major viab 54.2, WT yeast gro inh inactive and Diaph act CS inactive.
`O=c1c2cc(N3CCOCC3)ccc2[nH]c(=S)n1CCCN1CCCCCC1` gave Diaphorase inh inactive, KCC2 mod inactive, ROMK primary inactive, L major viab inactive, WT yeast gro inh inactive and Diaph act CS inactive.
